Screens: PubChem BioAssay, The Scripps Research Institute Molecular Screening Center
An excerpt weighted towards active compounds, which were near 3.1% of everything screened.
GalR3 antag – human GalR3 antagonism. AID 651719. O60755. inhibition, % at 3 µM. HEK293 GalR3-CNG cAMP membrane potential fluorescence; galR3 body fused to GalR1 C-terminus. 360,000 compounds, 0.44% hits;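 active means inhibition above the screen-wide average plus 3 SD, cut at about 13% in these data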;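 further: forskolin and galanin both at EC90 stimulate the cells; cAMP rise reported by CNG channel membrane potential dye signal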
GPR7 antag – human neuropeptides B/W receptor 1 antagonism; P48145; GPR7-expressing cells, fluorescence antagonist assay; inhibition, % at 4.4 µM; 290,000 compounds, 1.1% hits; in the data active means inhibition above about 16%, passing the limit was not always enough;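 further: cells stimulated with the agonist NPW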
Target sequence (P48145 whole entry, looked up): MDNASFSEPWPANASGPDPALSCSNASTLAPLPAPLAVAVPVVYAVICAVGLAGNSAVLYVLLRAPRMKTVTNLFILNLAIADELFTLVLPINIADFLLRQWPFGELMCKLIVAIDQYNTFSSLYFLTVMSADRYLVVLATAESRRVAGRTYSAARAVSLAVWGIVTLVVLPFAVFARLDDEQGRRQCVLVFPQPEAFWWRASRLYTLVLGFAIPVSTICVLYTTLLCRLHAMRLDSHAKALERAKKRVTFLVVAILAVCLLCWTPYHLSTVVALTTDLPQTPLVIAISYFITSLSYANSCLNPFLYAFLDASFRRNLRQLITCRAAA
OX1R antag-1 – blocks the human orexin 1 receptor. O43613. 330,000 compounds, 1.8% hits. OX1R-expressing cells, FRET antagonist read-out. AID 485270. inhibition, % at 6.6 µM; in the data active means inhibition mostly above about 38%, no sharp cut-off; inactive means mostly below about 40%
CHO parental Ca – counter-screen for OX1R antagonists: effect in parental CHO cells; parental CHO-K1, ATP-induced calcium, Fluo-8 fluorescence; inhibition, % at 5.6 µM; 330,000 compounds, 0.63% hits; AID 463079;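 active means inhibition above that plate's mean sample inhibition plus 3 SD, cut at about 26% in these data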
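Test system: parental CHO cells; detection: calcium-sensitive Fluo-8 fluorescence; evaluation: percent inhibition of calcium signal; also added: ATP as calcium-mobilizing challenge; repeats: one well per compound; control set: ATP-challenged DMSO wells low, unchallenged DMSO wells high; compound: single nominal dose of 5.6 µM per compound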
OX1R antag-2 – antagonists of human orexin 1 receptor; AID 434989; 330,000 compounds, 0.43% hits; O43613; inhibition, % at 5 µM; CHO/OX1R cells, Fluo-8 calcium fluorescence, orexin A;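 active means inhibition above its plate's threshold, mean inhibition of all tested compounds on the plate plus 3 SD, cut at about 37% in these data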
Of the large screens only hits and unclear results are named; the others gave an inactive call.

CN(C)c1ccc(C(=O)Nc2nc3c(s2)CCCC3)cc1	OX1R antag-1 52.0
O=C(CNc1ccccc1F)Nc1cccc(S(=O)(=O)N2CCCCC2)c1	none (no result: GPR7 antag, OX1R antag-1, CHO parental Ca, OX1R antag-2)
O=C(c1[nH]c(C(F)(F)F)nc1-c1ccccc1)N1CCN(C/C=C/c2ccccc2)CC1	none (no result: GPR7 antag, OX1R antag-1, CHO parental Ca, OX1R antag-2)
COC(=O)/C(C#N)=C1/C=Cc2ccccc2N1C	OX1R antag-1 60
O=C(COc1ccc(C(=O)c2ccccc2)cc1)Nc1ncccc1O	none
O=c1cc(CN2CCCC2)c2ccccc2o1	none (no result: GPR7 antag, OX1R antag-1, CHO parental Ca, OX1R antag-2)
CC(C)(C)NC(=O)COC(=O)c1ccc(O)cc1	GPR7 antag 16.1
COc1ccc(OC)c(NC(=O)c2cnc(Nc3ccccc3OC)c3ccccc23)c1	OX1R antag-1 68
CC(=O)C1=C(C)OC(N)=C(C#N)C1c1cccc([N+](=O)[O-])c1 (stereo not drawn)	GPR7 antag 32.9
C/C(Cn1nnc([N+](=O)[O-])n1)=N\NC(=O)c1ccccc1Cl	OX1R antag-1 42.4
Cc1cc(NC(=O)c2ccc(COc3ccc(Cl)c(C)c3)o2)no1	none
O=C1Nc2ccc3sc4ccccc4c3c2C1=O	OX1R antag-1 65
COc1ccc(OC)c(NC(=O)COC(=O)CCNc2ccccc2OC)c1	OX1R antag-1 55 (no result: GPR7 antag)
COc1ccccc1OCCNC(=O)CCNS(=O)(=O)c1ccc(C)cc1	none (no result: GPR7 antag, OX1R antag-1, CHO parental Ca, OX1R antag-2)
Cc1ncoc1C(=O)Nc1ncc([N+](=O)[O-])s1	none
COc1ccc(CCNC(=O)COc2ccc(S(=O)(=O)NC(C)C)cc2Cl)cc1OC	OX1R antag-1 47 (no result: GalR3 antag)
O=[N+]([O-])c1ccc(OCc2cnc(Cl)s2)c([N+](=O)[O-])c1	none
O=C(NCc1ccco1)c1ccc2nc3sc4c(c3c(=O)n2c1)CCCC4	OX1R antag-1 87.1 (no result: GalR3 antag)
NC(Cc1ccc(Cl)cc1)c1csc(NC(=O)Nc2ccccc2-c2ccccc2)n1 (stereo not drawn)	none (no result: GPR7 antag, OX1R antag-1, CHO parental Ca, OX1R antag-2)
O=C(Cn1ccc2cc(S(=O)(=O)N3CCCC3)ccc21)NCCc1ccccc1	OX1R antag-1 55
CC1Sc2ccc(S(=O)(=O)CCC(=O)N3CCN(c4cccc(Cl)c4)CC3)cc2NC1=O (stereo not drawn)	CHO parental Ca 33.9
c1cncc(-c2nc(N3CCCCCC3)c3ccccc3n2)c1	none
COc1ncnc2c1ncn2CCCN1CCN(Cc2ccc(C)cc2)CC1	none (no result: GPR7 antag, OX1R antag-1, CHO parental Ca, OX1R antag-2)
COc1cc(C[C@@H]2C(=O)OC[C@H]2Cc2ccc(OC)c(OC)c2)ccc1O	GalR3 antag 102 (no result: GPR7 antag)
C#CCOCCOCCOCCNc1nc(N2CCN(C(=O)[C@H]([C@@H](C)CC)n3cc(CCCCN)nn3)CC2)nc(N2CCN(C(=O)[C@H](CCCCN)n3cc(CC(C)O)nn3)CC2)n1 (stereo partly drawn)	none (no result: GPR7 antag)
OCCCc1nc2n(n1)C(c1cccs1)C=C(c1ccc(Br)cc1)N2 (stereo not drawn)	CHO parental Ca 38.7 (no result: GalR3 antag)
c1ccc2[nH]c3cc4ncnc4cc3nc2c1	OX1R antag-1 70
CC(C)(C)c1cc[n+](C2=C([O-])c3ccccc3C(=O)/C2=N\S(=O)(=O)c2cccs2)cc1	OX1R antag-1 76.8
COc1ccc(C(=O)CSc2n[nH]c(=O)[nH]c2=O)cc1	none
CCc1cc(Cn2nc(-c3ccccc3)cc2C(=O)NCc2cccs2)on1	CHO parental Ca 49.7 (no result: GPR7 antag)
COCCN(C(=O)COC(=O)c1cccs1)c1c(N)n(Cc2ccccc2)c(=O)[nH]c1=O	none
COc1cc(OC)cc(C(=O)Nn2c(C)nc3ccccc3c2=O)c1	none
CC(=O)c1cccc(NC(=O)c2ccc([N+](=O)[O-])o2)c1	OX1R antag-1 57 (no result: GPR7 antag)
Cc1cc(C)nc(/N=C(\N)Nc2ccc(S(N)(=O)=O)cc2)n1	none
O=C(Nc1ccc([N+](=O)[O-])cc1)Nc1ccc(Cl)cc1F	CHO parental Ca 43, OX1R antag-2 48
